# Results published in ChEMBL document CHEMBL3400023, “Synthesis and evaluation of novel amide amino-β-lactam derivatives as cholesterol absorption inhibitors” (Bioorg Med Chem, 2015).
# Columns and labels:
# [1] = molecular target: T1, NPC1-like intracellular cholesterol transporter 1 (Homo sapiens) (UniProt Q9UHC9); experiment: Inhibition of human NPC1L1 transfected in MDCK2 cells assessed as [3H]cholesterol uptake at 60 uM after 1 hr by liquid scintillation counting analysis; type: cell-based; details: MDCK-II
# T1 sequence (whole entry): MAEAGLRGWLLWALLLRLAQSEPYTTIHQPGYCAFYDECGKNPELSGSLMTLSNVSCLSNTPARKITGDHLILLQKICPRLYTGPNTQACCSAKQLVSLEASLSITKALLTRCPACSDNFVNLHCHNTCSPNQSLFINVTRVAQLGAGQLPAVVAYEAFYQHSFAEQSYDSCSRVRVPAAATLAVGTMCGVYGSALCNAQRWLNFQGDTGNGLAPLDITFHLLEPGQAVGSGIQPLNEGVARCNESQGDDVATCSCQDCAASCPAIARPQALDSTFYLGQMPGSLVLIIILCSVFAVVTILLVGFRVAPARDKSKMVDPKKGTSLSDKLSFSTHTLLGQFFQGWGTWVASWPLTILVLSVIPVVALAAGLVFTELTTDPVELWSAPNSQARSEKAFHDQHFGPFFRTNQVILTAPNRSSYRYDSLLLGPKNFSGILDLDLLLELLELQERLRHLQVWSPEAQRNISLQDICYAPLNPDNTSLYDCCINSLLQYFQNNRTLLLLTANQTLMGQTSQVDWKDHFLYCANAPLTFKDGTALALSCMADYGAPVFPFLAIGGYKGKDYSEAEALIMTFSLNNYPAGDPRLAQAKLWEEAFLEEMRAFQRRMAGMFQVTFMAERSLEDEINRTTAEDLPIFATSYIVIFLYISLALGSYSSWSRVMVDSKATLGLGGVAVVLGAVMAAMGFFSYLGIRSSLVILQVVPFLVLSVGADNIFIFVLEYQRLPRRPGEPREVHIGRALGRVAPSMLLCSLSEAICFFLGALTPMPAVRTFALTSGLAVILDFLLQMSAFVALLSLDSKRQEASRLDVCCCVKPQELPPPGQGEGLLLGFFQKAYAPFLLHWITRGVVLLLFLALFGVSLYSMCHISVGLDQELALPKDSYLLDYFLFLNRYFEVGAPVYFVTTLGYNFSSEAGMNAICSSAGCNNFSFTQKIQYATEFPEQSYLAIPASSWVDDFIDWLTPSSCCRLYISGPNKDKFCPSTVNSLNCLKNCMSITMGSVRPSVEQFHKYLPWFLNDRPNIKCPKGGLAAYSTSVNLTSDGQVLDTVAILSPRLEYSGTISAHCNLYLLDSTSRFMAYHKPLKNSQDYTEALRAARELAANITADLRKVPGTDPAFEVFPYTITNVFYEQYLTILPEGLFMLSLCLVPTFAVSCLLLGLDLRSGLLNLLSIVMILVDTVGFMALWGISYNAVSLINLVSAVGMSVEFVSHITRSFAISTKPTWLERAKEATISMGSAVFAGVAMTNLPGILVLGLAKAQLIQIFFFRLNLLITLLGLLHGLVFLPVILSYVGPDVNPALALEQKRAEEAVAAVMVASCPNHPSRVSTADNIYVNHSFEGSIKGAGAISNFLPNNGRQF
# Summary of the method: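 hNPC1L1/MDCKII cells were seeded in DMEM with 5% LPDS 24 h before treatment, then PBS-washed. Cells were exposed for 1 h to micellar medium carrying [3H]cholesterol (0.18 μCi/mL) plus compound (0–200 μM). They were washed with ice-cold 0.2% fatty acid-free BSA and lysed, and lysate counted by scintillation. Counts were normalised to protein (CPM/mg) and expressed as % inhibition versus untreated cells. Duplicates, three independent experiments.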
# [2] = Cytotoxicity against MDCK2 cells dosed with micelles after 1 hr; set-up: species or system Canis lupus familiaris; details: dog, mdck-ii
# Summary of the method: (§1)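 MDCKII cells (wild type or stably expressing hNPC1L1, G418-maintained) seeded at 2 × 10^5 cells/mL 24 h ahead in DMEM/10% FCS. Cells exposed for 1 h, then viability read by MTT assay.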
# [3] = Cytotoxicity against MDCK2 cells expressing human NPC1L1 dosed with micelles after 1 hr; set-up: species or system Canis lupus familiaris; details: dog, mdck-ii; summary of the method: as §1
Structure (SMILES),inhibition [1] [%],Activity [2],Activity [3]
O=C(N[C@H]1C(=O)N(c2ccc(F)cc2)[C@@H]1c1ccc(O)cc1)c1ccc(F)cc1,60,Non-toxic,Non-toxic
O=C(/C=C/c1ccccc1)N[C@H]1C(=O)N(c2ccc(F)cc2)[C@@H]1c1ccc(O)cc1,–,Non-toxic,Non-toxic
O=C(Cc1ccc(F)cc1)N[C@H]1C(=O)N(c2ccc(F)cc2)[C@@H]1c1ccc(O)cc1,–,Non-toxic,Non-toxic
O=C(N[C@H]1C(=O)N(c2ccc(F)cc2)[C@@H]1c1ccc(O)cc1)c1ccccc1,60,Non-toxic,Non-toxic
O=C(/C=C/c1ccc(F)cc1)N[C@H]1C(=O)N(c2ccc(F)cc2)[C@@H]1c1ccc(O)cc1,–,Non-toxic,Non-toxic
O=C(Cc1ccccc1)N[C@H]1C(=O)N(c2ccc(F)cc2)[C@@H]1c1ccc(O)cc1,–,Non-toxic,Non-toxic
O=C1[C@H](CC[C@H](O)c2ccc(F)cc2)[C@@H](c2ccc(O)cc2)N1c1ccc(F)cc1 [EZETIMIBE],40,Non-toxic,Non-toxic
